Laboratory results published in article PMC5260863 (Journal of medicinal chemistry, 2016).
“And” between values parts separate entries of the source, which are not always exact repeats. Equal entries are not always repeated. Each block holds one compound with its values, some of them ahead of it.

Experiments:
HEK293 lysate = HEK293 lysate inhibition assay; type: biochemical, human; conditions: read-out: IC50 HEK293, mean of at least three experiments ± SEM
HeLa cells = experiment: HeLa EC50 analysis; type: cell-based, human; conditions: 48 hours of treatment
HEK293 cells = experiment: HEK293 EC50 analysis; type: cell-based, human; conditions: 48 hours of treatment
MV4–11 cells [1] = experiment: Western blot analysis of MV4–11 cells; type: cell-based, human; conditions: for AcHH3 and AcHH4 at varied doses: 6 hours
In short: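 Cells were seeded at 500k cells/mL in 6-well plates and pre-incubated 24 h. They were then exposed to test compound at 100 nM for 24 h, or at varied doses for 6 h. Pellets were lysed in RIPA (Tris, NaCl, EDTA, SDS, deoxycholate, Triton X-100), sonicated, spun 15 min at 4°C, then heated in β-mercaptoethanol/LDS at 90°C. Primary antibody ran overnight at 4°C. Bands were normalized to actin, n ≥ 2.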

MV4–11 cells [2] = experiment: MV4–11 EC50 analysis; type: cell-based, human
recombinant HDAC1 = recombinant HDAC1 (Homo sapiens, UniProt Q13547); experiment: Recombinant HDAC Vmax study; type: biochemical
human PBMCs = experiment: Human peripheral blood mononuclear cell analysis; type: cell-based
[3] = ESI-LCMS glucuronidation assay; type: in vitro ADME, human; conditions: 12 hours at 37°C; for glucuronidation in human liver microsomes with UDP Glucuronic acid: alamethicin, ESI-LCMS
In short: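 Pooled mixed-gender human liver microsomes at 250 µg/mL in 100 mM Tris HCl, pH 7.5. Alamethicin 1 µg/mL and MgCl2 5 mM (final), rocked 15 min at 4°C for pore formation. Test compound (5 mM stock) added with UDPGA (50 mM stock) or water, rocked 12 h at 37°C. Quenched with water/acetonitrile/formic acid 47:50:3, centrifuged 15000g. Supernatant analysed by reversed-phase ESI-LCMS TIC.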

RPMI-8226 cells = experiment: Cell viability, CellTiter-Blue; type: cell-based, human; conditions: even at mM concentrations
recombinant HDAC3 = recombinant HDAC3 (Homo sapiens, UniProt O15379); experiment: Recombinant HDAC Vmax study; type: biochemical
recombinant HDAC3, sequence (O15379 whole entry): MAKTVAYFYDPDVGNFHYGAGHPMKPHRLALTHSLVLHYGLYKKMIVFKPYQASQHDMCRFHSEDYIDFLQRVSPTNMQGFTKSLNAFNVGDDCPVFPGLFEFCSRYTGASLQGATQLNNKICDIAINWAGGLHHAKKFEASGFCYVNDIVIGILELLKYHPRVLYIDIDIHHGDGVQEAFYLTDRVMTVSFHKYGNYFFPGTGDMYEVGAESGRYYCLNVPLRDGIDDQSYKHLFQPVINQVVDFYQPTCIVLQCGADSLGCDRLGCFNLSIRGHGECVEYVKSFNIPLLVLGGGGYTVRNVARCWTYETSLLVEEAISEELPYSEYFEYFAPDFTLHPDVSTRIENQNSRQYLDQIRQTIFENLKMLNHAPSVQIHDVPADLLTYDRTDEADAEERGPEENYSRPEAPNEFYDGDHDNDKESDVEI
recombinant HDAC3, sequence (Q9Y618 395-489 partner limits assumed): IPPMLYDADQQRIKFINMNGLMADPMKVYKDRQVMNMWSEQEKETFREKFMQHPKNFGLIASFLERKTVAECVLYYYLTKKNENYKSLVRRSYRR

recombinant HDAC1, sequence (Q13547 whole entry): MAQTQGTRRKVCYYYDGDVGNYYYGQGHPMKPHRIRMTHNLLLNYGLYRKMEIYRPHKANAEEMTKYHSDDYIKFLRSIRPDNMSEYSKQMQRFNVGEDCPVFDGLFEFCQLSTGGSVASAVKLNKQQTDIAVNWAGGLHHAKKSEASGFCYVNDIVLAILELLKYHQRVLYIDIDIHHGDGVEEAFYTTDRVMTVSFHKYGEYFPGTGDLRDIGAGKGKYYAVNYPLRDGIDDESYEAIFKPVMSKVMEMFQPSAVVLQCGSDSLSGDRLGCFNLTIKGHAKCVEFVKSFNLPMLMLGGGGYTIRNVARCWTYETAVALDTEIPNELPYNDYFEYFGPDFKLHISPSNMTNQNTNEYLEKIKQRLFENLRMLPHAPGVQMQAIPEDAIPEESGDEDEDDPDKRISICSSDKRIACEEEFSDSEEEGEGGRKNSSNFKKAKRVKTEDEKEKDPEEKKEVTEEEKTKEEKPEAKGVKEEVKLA

SMILES: CCCCNNC(=O)c1ccc(OC)cc1 [1a, N’-butyl-4-methoxybenzohydrazide]
- IC50 (HEK293 lysate): 0.727 ± 0.0108 µM

SMILES: CCCCNNC(=O)c1cc2ccccc2o1 [1b, N’-butylbenzofuran-2-carbohydrazide]
- IC50 (HEK293 lysate): 1.69 ± 0.0381 µM

SMILES: CCCCNNC(=O)c1ccc(Oc2ccccc2)cc1 [1c, N’-butyl-4-phenoxybenzohydrazide]
- IC50 (HEK293 lysate): 1.69 ± 0.298 µM

SMILES: CCCCNNC(=O)c1cccnc1 [1d, N’-butylnicotinohydrazide]
- IC50 (HEK293 lysate): 4.68 ± 0.909 µM

SMILES: CCCCNNC(=O)c1cccs1 [1f, N’-butylthiophene-2-carbohydrazide]
- IC50 (HEK293 lysate): 3.46 ± 0.669 µM

SMILES: CCCCNNC(=O)c1ccco1 [1g, N’-butylfuran-2-carbohydrazide]
- IC50 (HEK293 lysate): > 10 µM

SMILES: CCCCNNC(=O)CCc1ccccc1 [1h, N’-butyl-3-phenylpropanehydrazide]
- IC50 (HEK293 lysate): > 10 µM

SMILES: CCCCNNC(=O)/C=C/c1ccccc1 [1i, N’-butylcinnamohydrazide]
- IC50 (HEK293 lysate): 1.44 ± 0.0861 µM

SMILES: CCCCNNC(=O)c1cccc2ccccc12 [1j, N’-butyl-1-napthohydrazide]
- IC50 (HEK293 lysate): > 10 µM

SMILES: CCCCNNC(=O)c1ccc(CNC(=O)c2ccccc2)cc1 [1l, N-(4-(2-butylhydrazine-1-carbonyl)benzyl)benzamide]
- killing of HeLa cells (HeLa cells): Neither 1l, 2d, nor 3b display effective killing of this solid tumor cell line
- killing of HEK293 cells (HEK293 cells): Neither 11, 2d, nor 3b display effective killing of this solid tumor cell line
- upregulation of Acetylated Histones H3 and H4 (AcHH3/AcHH4) (MV4–11 cells [1]; 100 nM, 24 hours): higher upregulation of Acetylated Histones H3 and H4 (AcHH3/AcHH4) than vorinostat and entinostat
- AcHH3 and AcHH4 at varied doses (MV4–11 cells [1]): dose-dependent increase in AcHH3 and AcHH4

SMILES: C/C=C/CNNC(=O)c1ccc(CNC(=O)c2ccccc2)cc1 [2a, (E)-N-(4-(2-(but-2-en-1-yl)hydrazine-1-carbonyl)benzyl)benzamide]
- IC50 (HEK293 lysate): > 10 µM

SMILES: CC(C)NNC(=O)c1ccc(CNC(=O)c2ccccc2)cc1 [2b, N-(4-(2-isopropylhydrazine-1-carbonyl)benzyl)benzamide]
- IC50 (HEK293 lysate): > 10 µM

SMILES: CC/C=N/NC(=O)c1ccc(CNC(=O)c2ccccc2)cc1 [2c, (E)-N-(4-(2-propylidenehydrazine-1-carbonyl)benzyl)benzamide]
- IC50 (HEK293 lysate): > 10 µM
- activity against MV4–11 cells (MV4–11 cells [2]; doses as high as 250 µM, negative control): no appreciable activity
- upregulation of Acetylated Histones H3 and H4 (AcHH3/AcHH4) (MV4–11 cells [1]; 100 nM, 24 hours): no appreciable ability to increase acetylation of histones H3 and H4

- mode of inhibition, HDAC1 (Lineweaver-Burke plot) (recombinant HDAC1): mixed inhibition
SMILES: CCCNNC(=O)c1ccc(CNC(=O)c2ccccc2)cc1 [2d, N-(4-(2-propylhydrazine-1-carbonyl)benzyl)benzamide]
- killing of HeLa cells (HeLa cells): Neither 1l, 2d, nor 3b display effective killing of this solid tumor cell line
- toxicity toward PBMCs compared to panobinostat (human PBMCs; 24 hours treatment): superior toxicity (less PBMC killing) than panobinostat
- less toxicity toward PBMCs than 3b (human PBMCs; vs 3b, until the high micromolar range): 10 fold and ~ 10 fold
- killing of HEK293 cells (HEK293 cells): Neither 11, 2d, nor 3b display effective killing of this solid tumor cell line
- metabolites in human liver microsomes ([3]; with and without UDPGA, no NADPH added): Neither vessel contained any detectable metabolites other than parent compound
- upregulation of Acetylated Histones H3 and H4 (AcHH3/AcHH4) (MV4–11 cells [1]; 100 nM, 24 hours): higher upregulation of Acetylated Histones H3 and H4 (AcHH3/AcHH4) than vorinostat and entinostat
- AcHH3 and AcHH4 at varied doses (MV4–11 cells [1]): dose-dependent increase in AcHH3 and AcHH4

SMILES: O=C(NCc1ccc(C(=O)NNCCC(F)(F)F)cc1)c1ccccc1 [2f, N-(4-(2-(3,3,3-trifluoropropyl)hydrazine-1-carbonyl)benzyl)benzamide]
- IC50 (HEK293 lysate): 1.23 ± 0.137 µM

SMILES: O=C(NCc1ccc(C(=O)NNCC2CC2)cc1)c1ccccc1 [2g, N-(4-(2-(cyclopropylmethyl)hydrazine-1-carbonyl)benzyl)benzamide]
- IC50 (HEK293 lysate): 1.62 ± 0.196 µM

SMILES: CCCCCCCNNC(=O)c1ccc(CNC(=O)c2ccccc2)cc1 [2h, N-(4-(2-heptylhydrazine-1-carbonyl)benzyl)benzamide]
- IC50 (HEK293 lysate): 2.16 ± 0.896 µM

SMILES: CCCCCCCCNNC(=O)c1ccc(CNC(=O)c2ccccc2)cc1 [2i, N-(4-(2-octylhydrazine-1-carbonyl)benzyl)benzamide]
- IC50 (HEK293 lysate): > 10 µM

SMILES: CCCCCCNNC(=O)c1ccc(CNC(=O)c2ccccc2)cc1 [2j, N-(4-(2-hexylhydrazine-1-carbonyl)benzyl)benzamide]
- IC50 (HEK293 lysate): 0.55 ± 0.134 µM

SMILES: CCCCCCCCCCNNC(=O)c1ccc(CNC(=O)c2ccccc2)cc1 [2k, N-(4-(2-decylhydrazine-1-carbonyl)benzyl)benzamide]
- IC50 (HEK293 lysate): > 10 µM

SMILES: CCNNC(=O)c1ccc(CNC(=O)c2ccccc2)cc1 [2l, N-(4-(2-ethylhydrazine-1-carbonyl)benzyl)benzamide]
- IC50 (HEK293 lysate): 0.427 ± 0.111 µM

SMILES: O=C(NCc1ccc(C(=O)NNCC2CCC2)cc1)c1ccccc1 [2m, N-(4-(2-(cyclobutylmethyl)hydrazine-1-carbonyl)benzyl)benzamide]
- IC50 (HEK293 lysate): 1.88 ± 0.212 µM

SMILES: CCNNC(=O)c1ccc(CNC(=O)/C=C/c2ccccc2)cc1 [3a, N-(4-(2-ethylhydrazine-1-carbonyl)benzyl)cinnamide]
- IC50 (HEK293 lysate): 0.171 ± 0.0342 µM

- decrease in EC50 in MV4–11 cells compared to 2d (MV4–11 cells [2]; vs 2d): ~2.5 fold
- glucuronidation in human liver microsomes with UDP Glucuronic acid [3]: not readily glucuronidated
SMILES: CCCNNC(=O)c1ccc(CNC(=O)/C=C/c2ccccc2)cc1 [3b, N-(4-(2-propylhydrazine-1-carbonyl)benzyl)cinnamamide]
- kill curve against RPMI-8226 (RPMI-8226 cells): incomplete kill curves
- killing of HeLa cells (HeLa cells): Neither 1l, 2d, nor 3b display effective killing of this solid tumor cell line
- toxicity toward PBMCs compared to panobinostat (human PBMCs; 24 hours treatment): superior toxicity (less PBMC killing) than panobinostat
- killing of HEK293 cells (HEK293 cells): Neither 11, 2d, nor 3b display effective killing of this solid tumor cell line
- upregulation of Acetylated Histones H3 and H4 (AcHH3/AcHH4) (MV4–11 cells [1]; 100 nM, 24 hours): higher upregulation of Acetylated Histones H3 and H4 (AcHH3/AcHH4) than vorinostat and entinostat
- AcHH3 and AcHH4 at varied doses (MV4–11 cells [1]): dose-dependent increase in AcHH3 and AcHH4

SMILES: CCCCCNNC(=O)c1ccc(CNC(=O)/C=C/c2ccccc2)cc1 [3d, N-(4-(2-pentylhydrazine-1-carbonyl)benzyl)cinnamide]
- IC50 (HEK293 lysate): 0.691 ± 0.0547 µM

SMILES: CCCCCCNNC(=O)c1ccc(CNC(=O)/C=C/c2ccccc2)cc1 [3e, N-(4-(2-hexylhydrazine-1-carbonyl)benzyl)cinnamamide]
- IC50 (HEK293 lysate): 1.72 ± 0.139 µM

SMILES: Cc1[nH]c2ccccc2c1CCNCc1ccc(/C=C/C(=O)NO)cc1 [Panobinostat, panobinostat, reference compound]
- concentration at which toxicity toward PBMCs is displayed (human PBMCs; 24 hours treatment): 10 nM
- Acetylated Tubulin (AcTub) levels (MV4–11 cells [1]; 100 nM, 24 hours, marker of HDAC6 inhibition): the only inhibitor to raise Acetylated Tubulin (AcTub) levels at this concentration

SMILES: O=C(CCCCCCC(=O)Nc1ccccc1)NO [vorinostat, reference compound]
- mode of inhibition, HDAC1 (Lineweaver-Burke plot) (recombinant HDAC1): competitive inhibition
- glucuronidation in human liver microsomes with UDP Glucuronic acid [3]: presence of the o-glucuronidated metabolite
- mode of inhibition, HDAC3 (Lineweaver-Burke plot) (recombinant HDAC3): competitive inhibition
